PubChem BioAssay
The source made the active and inactive calls.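 The calls were made as follows, unless noted: active = inhibition at or above 50% at 10 µM; inactive = inhibition below 50%.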

How the values were obtained:
[1] = inhibitors of TNFa-induced NFkB p65 translocation, primary screen, imaging, HUVEC, MLSMR starter and 10KST1 sets (AID 438;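 active = inhibition above 20% together with a positive visual image hit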;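 also: compound added about 3h40 before a 20 min TNFalpha stimulation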;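 as to inhibition: signal is the nuclear over cytoplasmic p65 intensity ratio per well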); conditions: HUVEC TNFa-induced p65 nuclear translocation; cell count: measured here: nuclei count (cytotoxicity indicator), at 2.08 µM; inhibition: at 2 µM, stronger effect = higher value, 0% TNFa-plus-vehicle, 100% no-TNFa wells
[2] = reduction of polyQ htt aggregates in cells – imaging, exon1htt(103Q)mCFP cells, high-content imaging, primary screen (AID 483;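 active = visual image review flags a hit and inhibition of aggregation exceeds 20%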;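 also: compound exposure lasted 3 days before fixation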;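 as to nuclei count: percent of the per-plate median nuclei count of sample wells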); conditions: exon1htt(103Q)mCFP cell line, aggregate imaging, at 2 µM; inhibition of aggregation: stronger effect = higher value; nuclei count: measured here: cell count, toxicity
[3] = endothelial E-selectin expression blockers – imaging, HUVEC, immunofluorescence, MLSMR starter and 10KST1 sets, primary screen (AID 487;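 active = visually confirmed hit in the image check and inhibition above 20%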;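 as to inhibition: signal is fraction of cell area covered by stained E-selectin grains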;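 as to nuclei count: 100% = median nuclei count of all wells on the same plate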); conditions: HUVEC TNFalpha-induced E-selectin immunofluorescence imaging, at 2 µM; inhibition: stronger effect = higher value; nuclei count: measured here: cell number, toxicity
[4] = molecular target: Voltage-gated potassium channel subunit beta-2 (Rattus norvegicus) (UniProt P62483); assay: inhibitors of rat Kvbeta2 reductase activity – biochemical, NADPH fluorescence, primary screen (AID 622;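 active = fluorescence slope higher than the sample average by over 3 SD, cut at about -0.22 in these data, passing the limit was not always enough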;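 also: slope of raw intensity against log time taken from 70 to 1610 s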); conditions: recombinant KvBeta, 4-cyanobenzaldehyde reduction, at 10 µM, stronger effect = higher value
[5] = molecular target: Voltage-gated potassium channel subunit beta-2 (Rattus norvegicus) (UniProt P62483); assay: enhancers of rat Kvbeta2 NADPH turnover – biochemical, NADPH fluorescence, primary screen (AID 623;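 active = NADPH fluorescence slope more negative than the mean of all samples by about 3 SD, 99.7% confidence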;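 also: fluorescence intensity change per second fitted from 20 to 320 s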); conditions: Recombinant KvBeta, NADPH fluorescence decrease slope, 10 min; at 10 µM; stronger effect = lower value
[6] = molecular target: Alpha-2C adrenergic receptor (Homo sapiens) (UniProt P18825); assay: compounds altering alpha2C-coupled GIRK flux – cell-based, HEK293 alpha2C/GIRK1/2, thallium flux, primary screen (AID 624;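 active = fluorescence slope after compound addition differing from the mean of all screened samples at 99.7% confidence, in either direction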;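 also: slope of fluorescence ratio to pre-addition baseline per second over 15 to 24 s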); conditions: thallium flux BTC fluorescence, at 10 µM, actives lie on both sides
[7] = inhibitors of larval lipid processing in zebrafish, primary screen, whole organism, PED6 fluorescence, gall bladder and intestine (AID 686;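 active = a full or partial loss of lipid-probe fluorescence in the fish gall bladder, intestine or both, judged by eye; inactive = no fluorescence loss, or compound toxic to the fish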;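 also: larvae 5 to 7 days old with five fish per well; signal comes from phospholipase A2 cleavage of quenched PED6 carried via bile; overnight exposure to compound and PED6 before scoring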); conditions: Zebrafish larvae PED6 lipid processing, fluorescence scoring; screened at 20 µM (by protocol)
Method in brief: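 Test system – live zebrafish larvae aged 5-7 days, whole organism · Buffer or medium – E3 fish medium · Reagent – quenched phospholipase substrate PED6, 100 nM final, ingested by larvae · Doses – 20 µM single dose · Incubation – overnight compound and PED6 incubation · Technique – visual fluorescence microscopy scoring of gall bladder, gut · Read-out basis – visual per-well fluorescence inhibition score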

[8] = blockers of RIG-like receptor reporter activation – cell-based, Sendai virus stimulus, luciferase, 10K MLSCN set, TLR/RLR signaling modifier project, primary screen (AID 602276); conditions: HEK293 RL24 IRF3 luciferase reporter, at 10 µM, stronger effect = higher value;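 also: firefly luciferase from ISG56 promoter only with Renilla not read in this screen; 0% = Sendai virus plus DMSO and 100% = medium plus DMSO without virus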
[9] = TLR3 IRF3 reporter activation blockers – cell-based, poly I:C stimulus, luciferase, 10K MLSCN set, primary screen (AID 602277;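 active = inhibition of the reporter signal at or above 50%; inactive = inhibition below 50%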); conditions: HEK293-TLR3 RL24 IRF3 luciferase reporter, at 10 µM, stronger effect = higher value

Voltage-gated potassium channel subunit beta-2 (Rattus norvegicus), sequence (P62483 whole entry, looked up): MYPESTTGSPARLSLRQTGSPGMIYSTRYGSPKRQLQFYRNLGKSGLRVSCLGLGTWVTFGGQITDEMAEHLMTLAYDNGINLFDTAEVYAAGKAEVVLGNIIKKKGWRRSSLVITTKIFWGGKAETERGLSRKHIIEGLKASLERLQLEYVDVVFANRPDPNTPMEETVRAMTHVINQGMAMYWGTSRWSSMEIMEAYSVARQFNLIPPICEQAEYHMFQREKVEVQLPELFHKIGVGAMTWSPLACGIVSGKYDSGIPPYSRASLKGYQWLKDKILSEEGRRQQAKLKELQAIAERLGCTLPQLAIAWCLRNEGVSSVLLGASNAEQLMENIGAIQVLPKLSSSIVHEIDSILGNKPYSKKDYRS
Alpha-2C adrenergic receptor (Homo sapiens), sequence (P18825 whole entry, looked up): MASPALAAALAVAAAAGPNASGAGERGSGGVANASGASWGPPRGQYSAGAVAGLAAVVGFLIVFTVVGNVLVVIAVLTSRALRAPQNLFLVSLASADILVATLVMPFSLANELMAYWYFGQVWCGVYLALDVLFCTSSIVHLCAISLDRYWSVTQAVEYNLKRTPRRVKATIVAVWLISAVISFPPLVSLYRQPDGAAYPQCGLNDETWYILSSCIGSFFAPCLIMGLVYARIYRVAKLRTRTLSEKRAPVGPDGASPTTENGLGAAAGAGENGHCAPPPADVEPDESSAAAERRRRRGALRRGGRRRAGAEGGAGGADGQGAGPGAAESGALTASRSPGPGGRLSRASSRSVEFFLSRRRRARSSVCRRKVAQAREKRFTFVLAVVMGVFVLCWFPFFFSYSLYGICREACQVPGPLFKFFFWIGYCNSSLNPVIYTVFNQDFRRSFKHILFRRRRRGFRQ

Row | SMILES | cell count [1] | inhibition [1] | inhibition of aggregation [2] | nuclei count [2] | inhibition [3] | nuclei count [3] | fluorescence slope [4] | NADPH fluorescence slope [5] | slope [6] | outcome [7] | inhibition [8] | inhibition [9]
1 | Cc1ccc(Cl)cc1N1CCN(C(=O)c2cn(C)c(=O)c3c2c2ccccc2n3C)CC1 | 270 | -3.3% (inactive) | 17.2% (inactive) | 8% | -33.6% (inactive) | 114% | -0.352 (inactive) | -2e-05 (inactive) | 0.00673 (inactive) | inactive | 16.1% (inactive) | 28% (inactive)
2 | CCOc1ccc(NS(=O)(=O)c2cc(Cl)ccc2OC)cc1 | 279 | -4.2% (inactive) | 19.4% (inactive) | 95.4% | -147% (inactive) | 129% | -0.282 (inactive) | 1.3e-05 (inactive) | 0.00586 (inactive) | inactive | 14.5% (inactive) | 21% (inactive)
3 | FC(F)(F)c1ccc(Sc2nnc(-c3cccs3)n2CC2CCCO2)nc1 (centres undefined) | 357 | -21.4% (inactive) | -3% (inactive) | 83.2% | -85.5% (inactive) | 104% | -0.424 (inactive) | -7.7e-06 (inactive) | 0.00449 (inactive) | inactive | 13.6% (inactive) | 6.99% (inactive)
4 | COc1ccc(NC(=O)Nc2ccccc2C)c(OC)c1 | 371 | 1.5% (inactive) | -3.2% (inactive) | 107% | -31.1% (inactive) | 116% | -0.379 (inactive) | -7.9e-05 (inactive) | 0.00603 (inactive) | inactive | 6.08% (inactive) | 12.1% (inactive)
5 | Cc1ccc2[nH]c3c(=O)n(CCCN4CCN(C)CC4)cnc3c2c1 | 478 | 1% (inactive) | -13.7% (inactive) | 105% | -36.8% (inactive) | 115% | -0.38 (inactive) | -2.9e-05 (inactive) | 0.0053 (inactive) | inactive | 1.24% (inactive) | 22.2% (inactive)
6 | O=C(COc1ccc(S(=O)(=O)NC2CCCCC2)cc1)NCc1ccccn1 | 400 | -5.1% (inactive) | -2.7% (inactive) | 101% | -8.3% (inactive) | 107% | -0.401 (inactive) | -1.8e-06 (inactive) | 0.00588 (inactive) | inactive | -5.78% (inactive) | 1.29% (inactive)
7 | Cc1cc(C)c(NC2=NCC(=O)N2C2CCCCC2)c(C)c1 | 638 | -2.2% (inactive) | 5.3% (inactive) | 122% | -32.7% (inactive) | 114% | -0.389 (inactive) | 1.7e-05 (inactive) | 0.00607 (inactive) | inactive | -0.88% (inactive) | -0.177% (inactive)
8 | O=C(NCc1cccnc1)c1cccc(C(F)(F)F)c1 | 355 | 5.2% (inactive) | 1.3% (inactive) | 111% | 4.9% (inactive) | 103% | -0.452 (inactive) | -2.9e-05 (inactive) | 0.00523 (inactive) | inactive | 11.3% (inactive) | 20.1% (inactive)
9 | Cc1ccc(CN2C(=O)CCC2C(=O)NCCCN2CCCC(C)C2)cc1 (centres undefined) | 436 | 6.9% (inactive) | -3.9% (inactive) | 106% | -43.5% (inactive) | 129% | -0.434 (inactive) | -2.5e-05 (inactive) | 0.0056 (inactive) | inactive | -5.02% (inactive) | 4.05% (inactive)
10 | CCCc1ccccc1OCCNC(C)=O | 585 | 9.6% (inactive) | 18.6% (inactive) | 116% | -76.7% (inactive) | 105% | -0.366 (inactive) | -3.9e-06 (inactive) | 0.00527 (inactive) | inactive | -4.34% (inactive) | 3.6% (inactive)
11 | COc1cccc(NC(=O)c2ccccc2NS(C)(=O)=O)c1 | 328 | -6.5% (inactive) | -12.9% (inactive) | 112% | -133% (inactive) | 149% | -0.418 (inactive) | -3.8e-05 (inactive) | 0.00548 (inactive) | inactive | 18.7% (inactive) | 13.1% (inactive)
12 | CCOc1ccccc1C1N(c2ccc(F)cc2)C(=O)C2CCCN21 (centres undefined) | 465 | -0.3% (inactive) | -10.1% (inactive) | 103% | 45.7% (inactive) | 91.5% | -0.349 (inactive) | -4.9e-05 (inactive) | 0.00484 (inactive) | inactive | 13.2% (inactive) | 17.1% (inactive)
13 | COc1ccccc1OCc1ccc(C(=O)N2CCN(C(=O)c3ccco3)CC2)cc1 | 502 | -32.6% (inactive) | 6% (inactive) | 98.6% | -92.1% (inactive) | 103% | -0.416 (inactive) | -3e-05 (inactive) | 0.00401 (inactive) | inactive | 1.91% (inactive) | 18% (inactive)
14 | CCN(CC)C(c1ccc(C)cc1)c1nnnn1C1CCCCC1 (centres undefined) | 438 | -6.7% (inactive) | 37.1% (inactive) | 85.4% | 60% (inactive) | 88.2% | -0.399 (inactive) | -6.9e-05 (inactive) | 0.00367 (inactive) | inactive | 16.7% (inactive) | 25.8% (inactive)
15 | O=C(CSCc1n[nH]c(=O)[nH]1)NCCOc1cccc(Oc2ccccc2)c1 | 615 | -13% (inactive) | 8.5% (inactive) | 77.7% | -16.1% (inactive) | 105% | -0.417 (inactive) | -6.7e-05 (inactive) | 0.00545 (inactive) | inactive | -14.2% (inactive) | 2.61% (inactive)
16 | Cn1c(=O)c2c(nc(N3CCN(c4ccccc4)CC3)n2CCCc2ccccc2)n(C)c1=O | 702 | 1.4% (inactive) | -15.2% (inactive) | 99.1% | 20.4% (inactive) | 96.5% | -0.339 (inactive) | -3.2e-05 (inactive) | 0.00552 (inactive) | inactive | 10.7% (inactive) | -10.5% (inactive)
17 | Cc1ccc(NC(=O)c2ccco2)c(NC(=O)CN2C(=O)c3ccccc3C2=O)c1 | 402 | -7.3% (inactive) | 6.5% (inactive) | 90.3% | -162% (inactive) | 155% | -0.466 (inactive) | -1.3e-05 (inactive) | 0.00456 (inactive) | inactive | 0.0738% (inactive) | -0.596% (inactive)
18 | CCOC(=O)C1=C(c2ccccc2)N2CCS(=O)(=O)N=C2S1 | 531 | 0.5% (inactive) | -5.8% (inactive) | 105% | -98.9% (inactive) | 108% | -0.271 (inactive) | -1e-05 (inactive) | 0.0047 (inactive) | inactive | 16.1% (inactive) | 20.5% (inactive)
19 | CCOc1ccccc1N1CC(O)=C(c2nc3ccccc3s2)C1=N | 348 | -0.8% (inactive) | 0.2% (inactive) | 97.7% | -69.5% (inactive) | 92% | -0.291 (inactive) | -3.9e-05 (inactive) | 0.00531 (inactive) | inactive | -19.5% (inactive) | 55.4% (active)
20 | CC1CC(C)CN(c2nc3c(c(=O)[nH]c(=O)n3C)n2CCCSc2nc3ccccc3s2)C1 (centres undefined) | 383 | -4.3% (inactive) | 33.6% (inactive) | 97.2% | -83.6% (inactive) | 107% | -0.445 (inactive) | -5e-05 (inactive) | 0.00577 (inactive) | inactive | 10.4% (inactive) | 11.5% (inactive)
21 | COc1ccc(OC)c(NS(=O)(=O)Cc2ccccc2)c1 | 356 | 6.3% (inactive) | -14.8% (inactive) | 110% | -73.7% (inactive) | 120% | -0.424 (inactive) | -1.8e-05 (inactive) | 0.00242 (inactive) | inactive | 13.9% (inactive) | 16.5% (inactive)
22 | Cc1cccc(C(=O)O)c1NC(=O)c1ccc(F)cc1 | 343 | 0.2% (inactive) | -4.7% (inactive) | 99.9% | 21.9% (inactive) | 97.3% | -0.333 (inactive) | -1.3e-05 (inactive) | 0.00577 (inactive) | inactive | -3.9% (inactive) | 2.7% (inactive)
23 | c1n[nH]c(SCCCCSc2ncn[nH]2)n1 | 512 | -30.6% (inactive) | -15.1% (inactive) | 108% | 24% (inactive) | 113% | -0.452 (inactive) | -7e-05 (inactive) | 0.00417 (inactive) | inactive | 15.9% (inactive) | 13% (inactive)
24 | Cc1nnc(SCc2nnc(-c3ccccc3Br)o2)n1-c1ccccc1 | 730 | 14.5% (inactive) | 38.5% (inactive) | 87.5% | -59.5% (inactive) | 93.8% | -0.455 (inactive) | -4e-05 (inactive) | 0.00597 (inactive) | inactive | 6.33% (inactive) | 8.93% (inactive)
25 | COc1ccccc1N1CCN(C(=O)C2CCN(S(=O)(=O)c3ccc(F)cc3)CC2)CC1 | 676 | 11.9% (inactive) | 6.6% (inactive) | 108% | -23.6% (inactive) | 96.3% | -0.415 (inactive) | -2.3e-05 (inactive) | 0.00451 (inactive) | inactive | -6.92% (inactive) | -9.69% (inactive)
26 | CN(C)C(CNC(=O)Nc1cccc(Cl)c1)c1cccnc1 (centres undefined) | 298 | -5.5% (inactive) | 1.1% (inactive) | 67.5% | -40.7% (inactive) | 115% | -0.427 (inactive) | -5.1e-06 (inactive) | 0.00889 (active) | inactive | 18.9% (inactive) | 26.3% (inactive)
27 | CCc1nnc(NC(=O)CSc2nnc3ncccn23)s1 | 341 | -5.8% (inactive) | -25.9% (inactive) | 132% | -34.8% (inactive) | 102% | -0.437 (inactive) | -9.3e-05 (inactive) | 0.00648 (inactive) | inactive | 18.7% (inactive) | 25.6% (inactive)
